Screens from PubChem BioAssay.
Hits are enriched below; roughly 4.3% of the tested compounds scored in any of these assays.
GalR3 antag = GalR3 antagonists in HEK293 cells, primary screen, cell-based, fluorescence readout; Galanin receptor type 3 (Homo sapiens), O60755; HEK293 GalR3-CNG cAMP membrane potential fluorescence; galR3 body fused to GalR1 C-terminus; inhibition, % at 3 µM; 360,000 tested, 0.44% active; AID 651719, 2012;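 active = inhibition above the screen-wide average plus 3 SD, cut at about 13% in these data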;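 also: forskolin and galanin both at EC90 stimulate the cells; cAMP rise reported by CNG channel membrane potential dye signal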
TAAR1 antag = human TAAR1 antagonists, primary screen, Fluo-8 calcium fluorescence, CHO RD-HGA16 cells; Trace amine-associated receptor 1 (Homo sapiens), Q96RJ0; antagonist; inhibition, % at 3 µM; 360,000 tested, 1.5% active;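 active = inhibition above a per-plate cutoff, the mean inhibition of test compounds on that plate plus 3 SD, cut at about 49% in these data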
Target sequence (Q96RJ0 whole entry, looked up): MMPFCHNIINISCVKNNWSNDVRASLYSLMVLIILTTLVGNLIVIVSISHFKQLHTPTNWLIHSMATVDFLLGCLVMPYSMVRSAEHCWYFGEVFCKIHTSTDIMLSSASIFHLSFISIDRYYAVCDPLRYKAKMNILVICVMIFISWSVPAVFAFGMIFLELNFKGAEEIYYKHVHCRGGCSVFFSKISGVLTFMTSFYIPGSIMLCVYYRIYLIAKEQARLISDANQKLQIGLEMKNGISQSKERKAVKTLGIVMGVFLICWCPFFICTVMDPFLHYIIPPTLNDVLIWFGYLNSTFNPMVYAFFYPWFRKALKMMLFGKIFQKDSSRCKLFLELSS
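Assay system: CHO-derived RD-HGA16 cells stably expressing human TAAR1 plus Gα16. Timing: 140 s kinetic read after compound, 140 s after agonist. Technique: kinetic Fluo-8 calcium fluorescence measurement. Measure: % inhibition of agonist calcium response.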
TAAR1 ag = human TAAR1 agonists, primary screen, Fluo-8 calcium fluorescence, CHO RD-HGA16 cells; activation, % at 3 µM; 360,000 tested, 0.99% active; Trace amine-associated receptor 1 (Homo sapiens), Q96RJ0; vehicle wells 0%, saturating PEA agonist 100%;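 active = activation above the mean activation of all test compounds in the run plus 3 SD, cut at about 38% in these data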
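Benchmarks: low control DMSO, high control PEA (EC100); System: CHO RD-HGA16 cells carrying human TAAR1 plus Gα16; Detection: Fluo-8 fluorescence, 5 s baseline then 140 s kinetic read; Schedule: 17-24 h plating, Fluo-8 75 min 37 °C, 30 min RT; Read-out basis: % activation from peak over basal fluorescence ratio, DMSO-to-PEA scaled.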
OX1R antag-1 = antagonists of human orexin 1 receptor (OX1R) | 330,000 tested, 1.8% active | OX1R-expressing cells, FRET antagonist read-out | Orexin/Hypocretin receptor type 1 (Homo sapiens), O43613 | inhibition, % at 6.6 µM; in the data active = inhibition mostly above about 38%, no sharp cut-off; inactive = mostly below about 40%
Target sequence (O43613 whole entry, looked up): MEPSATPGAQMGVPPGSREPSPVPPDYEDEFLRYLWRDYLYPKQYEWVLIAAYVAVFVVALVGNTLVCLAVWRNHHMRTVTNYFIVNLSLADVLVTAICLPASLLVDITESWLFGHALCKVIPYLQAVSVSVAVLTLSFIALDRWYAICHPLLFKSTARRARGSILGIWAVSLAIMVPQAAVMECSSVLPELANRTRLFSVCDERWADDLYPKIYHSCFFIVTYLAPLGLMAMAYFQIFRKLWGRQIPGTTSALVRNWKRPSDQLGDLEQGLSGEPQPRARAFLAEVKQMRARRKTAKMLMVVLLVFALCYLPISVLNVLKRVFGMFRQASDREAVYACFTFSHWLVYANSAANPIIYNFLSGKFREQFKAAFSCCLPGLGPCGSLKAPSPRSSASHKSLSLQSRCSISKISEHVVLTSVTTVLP
CHO parental Ca = ATP-evoked calcium signal inhibitors, parental CHO, primary screen, counter-screen for OX1R antagonist project, cell-based, fluorescence, Fluo-8 calcium dye; parental CHO-K1, ATP-induced calcium, Fluo-8 fluorescence; inhibition, % at 5.6 µM; 330,000 tested, 0.63% active; AID 463079, 2010;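 active = inhibition above that plate's mean sample inhibition plus 3 SD, cut at about 26% in these data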
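Material: Parental CHO cells | Reagent: ATP | Compound dosing: Single nominal dose of 5.6 µM per compound | Detection: Intracellular calcium via Fluo-8 no-wash fluorescent dye | Read-out: % inhibition of ATP-induced calcium mobilization | Benchmarks: Low control ATP plus DMSO, high control DMSO only | Replicates: Singlicate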
OX1R antag-2 = OX1R (HCRTR1) antagonists, primary screen, fluorescence, CHO/OX1R cells, Fluo-8 calcium, orexin A | Orexin/Hypocretin receptor type 1 (Homo sapiens), O43613 | Fluo-8 calcium fluorescence | 330,000 tested, 0.43% active | inhibition, % at 5 µM;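 active = inhibition above its plate's threshold, mean inhibition of all tested compounds on the plate plus 3 SD, cut at about 37% in these data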
OX1R HTRF conf = OX1R (HCRTR1) antagonists, confirmation, cell-based, HTRF; shares compounds with OX1R antag-1; OX1R-expressing cells, HTRF antagonist assay; inhibition, % at 6.6 µM; 1,800 tested, 49% active; AID 492964, 2010; in the data active = inhibition above about 55%;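 also: CHO cells expressing OX1R stimulated with orexin A at about EC80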
CHO-K1 HTRF cnt = signal inhibition in parental CHO-K1 cells, counter-screen for OX1R antagonist project, cell-based, HTRF; AID 493232, 2011; shares compounds with OX1R antag-1; HTRF counterscreen; inhibition, % at 6.6 µM; 1,800 tested, 48% active; in the data active = inhibition above about 17%
Large screens that a line does not name were inactive (follow-up assays come after a bar, where shown).

O=C(C(=O)N1CCOCC1)c1cn(CC(=O)N2CCc3ccccc3C2)c2ccccc12	none
COCCN1Cc2cccc(C(=O)Nc3cccc(-c4nc5ccccc5[nH]4)c3)c2C1=O	TAAR1 antag 61, OX1R antag-1 86 | OX1R HTRF conf 60 | CHO-K1 HTRF cnt inactive
CC(C)(C)C(=O)NCc1ccc(C(=O)CN2C(=O)NC3(CCCC3)C2=O)s1	none (no result: OX1R antag-1, CHO parental Ca, OX1R antag-2)
O=C1CCc2cc(S(=O)(=O)Nc3ccccc3)ccc2N1	none
O=c1c2ccccc2nc2ccc(N3CCOCC3)nn12	OX1R antag-1 94 | OX1R HTRF conf inactive | CHO-K1 HTRF cnt 37
O=C1C(Cl)=C(NCCN2CCCCC2)C(=O)c2ccccc21	OX1R antag-1 90 (no result: GalR3 antag, TAAR1 antag, TAAR1 ag) | OX1R HTRF conf 68 | CHO-K1 HTRF cnt 71
Nc1c(Cl)ncnc1NCCO	none
COc1ccc(NC(=O)c2cc3ccc(O)cc3o/c2=N\O)cc1	OX1R antag-1 85 | OX1R HTRF conf 76 | CHO-K1 HTRF cnt inactive
Cc1ccc([C@@H]2CC=C(C(=O)O)[C@H](c3ccccc3F)N2S(=O)(=O)c2ccccc2C)cc1	OX1R antag-1 78 | OX1R HTRF conf 81 | CHO-K1 HTRF cnt inactive
COC(CNC(=O)c1ccc2nc(-c3cccs3)c(-c3cccs3)nc2c1)OC	OX1R antag-1 84 | OX1R HTRF conf inactive | CHO-K1 HTRF cnt inactive
CC1Oc2ccccc2C=C1/C=N/NC(=O)c1ccccc1 (stereo not drawn)	none
O=C(CSCCN1C(=O)c2ccccc2C1=O)Nc1ccc2ccccc2c1	OX1R antag-1 81 | OX1R HTRF conf inactive | CHO-K1 HTRF cnt inactive
O=C(NCc1ccccc1)c1cc(-c2ccco2)on1	none
NC(=O)c1ccc(N=C2C(=O)Nc3ccc([N+](=O)[O-])cc32)cc1	GalR3 antag 13, OX1R antag-1 84 | OX1R HTRF conf 64 | CHO-K1 HTRF cnt 72
CC(=O)Nc1cccc(-c2nc3ccccc3o2)c1	OX1R antag-1 80 | OX1R HTRF conf 66 | CHO-K1 HTRF cnt inactive
COc1ccc(CC(N)c2csc(Nc3ccccn3)n2)cc1 (stereo not drawn)	none (no result: OX1R antag-1, CHO parental Ca, OX1R antag-2)
CNC(=O)C1(C)CCN1C(=O)Cc1ccc(C(C)C)cc1 (stereo not drawn)	none (no result: OX1R antag-1, CHO parental Ca, OX1R antag-2)
COc1ccc(N2CCN(c3ncnc4c3cnn4-c3ccc(C)cc3C)CC2)cc1	none
C[C@H](CO)N1C[C@H](C)[C@H](CN(C)C(=O)c2ccccn2)Oc2cc(C#Cc3ccc(F)cc3)ccc2S1(=O)=O	none (no result: OX1R antag-1, CHO parental Ca, OX1R antag-2)
Clc1ccc2c(N/N=C/c3cccnc3)ccnc2c1	none
O=C1c2c([N+](=O)[O-])cc([N+](=O)[O-])cc2S(=O)N1Cc1ccccc1 (stereo not drawn)	OX1R antag-1 105 | OX1R HTRF conf inactive | CHO-K1 HTRF cnt 86
O=C(NCc1ccccc1)C1=C[C@@H](c2csc3ccccc23)C[C@@H](OCc2ccc(CO)cc2)O1	none
Cc1ccc2nc3ccc(N4CCN(C)CC4)nn3c(=O)c2c1	OX1R antag-1 77 | OX1R HTRF conf inactive | CHO-K1 HTRF cnt 25
N#CC1=C(N)Oc2cc(O)ccc2C1c1ccncc1 (stereo not drawn)	OX1R antag-1 111 | OX1R HTRF conf inactive | CHO-K1 HTRF cnt inactive
Cc1ccc(S(=O)(=O)N2[C@@H](c3ccccc3)C(C(=O)O)=CC[C@H]2c2ccc(Cl)cc2)cc1	OX1R antag-1 78 | OX1R HTRF conf inactive | CHO-K1 HTRF cnt inactive
Cc1ccc(S(=O)(=O)CCC(=O)OCC(=O)Nc2cccc(S(=O)(=O)N3CCCCC3)c2)cc1	none (no result: OX1R antag-1, CHO parental Ca, OX1R antag-2)
CN(c1ccc(O)cc1)c1nc(O)c(C2=c3ccccc3=NC2=O)s1	OX1R antag-1 79 | OX1R HTRF conf inactive | CHO-K1 HTRF cnt inactive
OC(c1cccc(Cl)c1)c1nc(-c2ccc(Cl)cc2)cs1 (stereo not drawn)	none (no result: OX1R antag-1, CHO parental Ca, OX1R antag-2)
CC(=O)Nc1ccc2c(c1)C(=O)c1ccccc1C2=O	OX1R antag-1 102 | OX1R HTRF conf 70 | CHO-K1 HTRF cnt 39
COc1ccc([C@@H]2CC=C(C(=O)O)[C@H](c3cccc(Cl)c3)N2S(=O)(=O)c2ccccc2C)cc1	OX1R antag-1 88 | OX1R HTRF conf 91 | CHO-K1 HTRF cnt inactive
Cc1ccc([C@@H]2CC(=O)[C@@H]3CN(S(=O)(=O)c4ccc(C)cc4)[C@H](c4ccc(Cl)cc4)C[C@@H]3N2S(=O)(=O)c2ccc(Cl)cc2)cc1	none (no result: OX1R antag-1, CHO parental Ca, OX1R antag-2)
CC(=O)Nc1ccc2nc3ccccc3nc2c1	OX1R antag-1 134 | OX1R HTRF conf 110 | CHO-K1 HTRF cnt 65
COC(=O)CCCNc1ncccc1[N+](=O)[O-]	OX1R antag-1 97 | OX1R HTRF conf inactive | CHO-K1 HTRF cnt 39
Cn1c(=O)c2c(ncn2Cc2ccc(O)c([N+](=O)[O-])c2)n(C)c1=O	none (no result: OX1R antag-1, CHO parental Ca, OX1R antag-2)
O=C(O)Cc1ccc(NC(=O)c2ccc3c(c2)C(=O)N(CC2CCCO2)C3=O)cc1 (stereo not drawn)	OX1R antag-1 79 | OX1R HTRF conf inactive | CHO-K1 HTRF cnt 43
O=C(CN1C(=O)NC2(CCCC2)C1=O)NNC(=O)c1ccccc1F	none
Cc1cc(C)n2nc(-c3cccc(Br)c3)cc2n1	OX1R antag-1 85 | OX1R HTRF conf 90 | CHO-K1 HTRF cnt inactive
CC1=CC(C)(C)N(C(=O)CCl)c2cc(C)ccc21	none
CC[C@@H](C)[C@H](CN[C@H](CNC)[C@@H](C)O)NCCc1ccc(OC)cc1	none
CN(C(=O)CSc1nc2ccc([N+](=O)[O-])cc2s1)C1CCS(=O)(=O)C1 (stereo not drawn)	OX1R antag-1 83 | OX1R HTRF conf 70 | CHO-K1 HTRF cnt 40
CC(NS(=O)(=O)c1cn(C)c(=O)n(C)c1=O)c1ccccc1 (stereo not drawn)	none
Cc1c(C(=O)Nc2ccc3c(c2)OCCO3)oc2ccc(Br)cc12	OX1R antag-1 82 | OX1R HTRF conf 76 | CHO-K1 HTRF cnt inactive
COC(=O)CN1C(=O)N/C(=C/c2ccccc2OC)C1=O	OX1R antag-1 119 | OX1R HTRF conf inactive | CHO-K1 HTRF cnt inactive
Cn1c(=O)c2c(ncn2CCOC(=O)C(C)(C)Oc2ccc(Cl)cc2)n(C)c1=O	none (no result: OX1R antag-1, CHO parental Ca, OX1R antag-2)
